Laboratory results reported in ChEMBL document CHEMBL1141640, “Cyclic guanidines as dual 5-HT5A/5-HT7 receptor ligands: optimising brain penetration” (Bioorg Med Chem Lett, 2008).

Columns and labels:
[1] = molecular target: 5-hydroxytryptamine receptor 5A (Homo sapiens, UniProt P47898); assay: Binding affinity to human 5HT5A receptor; settings: read-out: Ki
[2] = Distribution coefficient, log D of the compound; type: physicochemical; settings: octanol/water
How it was run: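 Lipophilicity reported as log D at pH 7.4 (log D7.4), measured alongside the guanidine pKa.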

[3] = molecular target: T1, 5-hydroxytryptamine receptor 1A (Homo sapiens, UniProt P08908); assay: Binding affinity to 5HT1A receptor
T1 sequence (P08908 whole entry): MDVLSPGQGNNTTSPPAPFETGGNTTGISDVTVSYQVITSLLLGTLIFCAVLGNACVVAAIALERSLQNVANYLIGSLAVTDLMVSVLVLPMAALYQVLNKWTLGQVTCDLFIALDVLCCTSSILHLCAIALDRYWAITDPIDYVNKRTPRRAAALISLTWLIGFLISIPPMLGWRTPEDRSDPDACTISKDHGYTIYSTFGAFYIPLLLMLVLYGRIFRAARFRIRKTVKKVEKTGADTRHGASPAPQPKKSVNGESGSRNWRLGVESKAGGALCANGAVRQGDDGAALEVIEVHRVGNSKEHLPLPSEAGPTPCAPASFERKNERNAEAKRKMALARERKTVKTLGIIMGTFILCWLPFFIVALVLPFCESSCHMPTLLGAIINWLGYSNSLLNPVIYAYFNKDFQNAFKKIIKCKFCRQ

[4] = molecular target: 5-hydroxytryptamine receptor 7 (Homo sapiens, UniProt P34969); assay: Binding affinity to human 5HT7 receptor
Chain of 5-hydroxytryptamine receptor 7 (P34969 whole entry): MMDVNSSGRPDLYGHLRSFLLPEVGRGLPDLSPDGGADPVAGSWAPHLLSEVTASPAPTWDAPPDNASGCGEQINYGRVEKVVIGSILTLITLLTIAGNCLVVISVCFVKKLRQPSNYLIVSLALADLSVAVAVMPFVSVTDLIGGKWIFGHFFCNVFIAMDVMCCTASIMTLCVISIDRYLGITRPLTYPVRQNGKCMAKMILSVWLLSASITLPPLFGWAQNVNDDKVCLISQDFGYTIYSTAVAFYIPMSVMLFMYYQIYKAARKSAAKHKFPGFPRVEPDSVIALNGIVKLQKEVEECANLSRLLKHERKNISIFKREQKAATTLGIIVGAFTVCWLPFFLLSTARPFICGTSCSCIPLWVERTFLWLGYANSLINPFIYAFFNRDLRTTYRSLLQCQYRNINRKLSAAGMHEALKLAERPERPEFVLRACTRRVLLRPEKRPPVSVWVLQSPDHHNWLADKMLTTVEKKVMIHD

[5] = Selectivity for human 5HT5A receptor over 5HT6 receptor
[6] = Dissociation constant, pKa of the compound; type: physicochemical
[7] = molecular target: 5-hydroxytryptamine receptor 1D (Homo sapiens, UniProt P28221); assay: Binding affinity to 5HT1D receptor
Chain of 5-hydroxytryptamine receptor 1D (P28221 whole entry): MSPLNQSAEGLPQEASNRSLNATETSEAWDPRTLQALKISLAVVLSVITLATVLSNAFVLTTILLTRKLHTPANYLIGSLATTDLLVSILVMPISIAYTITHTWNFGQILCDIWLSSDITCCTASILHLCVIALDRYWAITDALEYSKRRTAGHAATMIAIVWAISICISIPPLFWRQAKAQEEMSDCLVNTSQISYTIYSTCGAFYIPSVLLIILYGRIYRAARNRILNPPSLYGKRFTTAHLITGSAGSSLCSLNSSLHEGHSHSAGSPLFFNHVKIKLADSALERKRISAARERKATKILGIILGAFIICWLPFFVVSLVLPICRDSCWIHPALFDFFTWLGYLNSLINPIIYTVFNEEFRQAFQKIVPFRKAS

[8] = molecular target: T2, 5-hydroxytryptamine receptor 2C (Homo sapiens, UniProt P28335); assay: Binding affinity to 5HT2C receptor
T2 sequence (P28335 whole entry): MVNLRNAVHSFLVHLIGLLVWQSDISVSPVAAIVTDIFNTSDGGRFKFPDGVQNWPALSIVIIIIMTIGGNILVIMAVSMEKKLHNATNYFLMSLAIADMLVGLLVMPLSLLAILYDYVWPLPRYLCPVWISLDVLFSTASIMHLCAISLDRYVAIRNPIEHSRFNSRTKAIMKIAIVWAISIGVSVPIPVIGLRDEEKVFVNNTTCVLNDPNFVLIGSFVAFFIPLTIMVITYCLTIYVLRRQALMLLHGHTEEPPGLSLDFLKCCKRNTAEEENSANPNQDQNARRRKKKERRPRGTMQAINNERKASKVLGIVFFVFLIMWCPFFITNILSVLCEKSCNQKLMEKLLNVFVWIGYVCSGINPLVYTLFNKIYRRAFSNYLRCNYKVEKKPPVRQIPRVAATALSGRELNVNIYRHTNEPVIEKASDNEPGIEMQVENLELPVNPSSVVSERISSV

[9] = Selectivity for human 5HT5A receptor over 5HT3 receptor
[10] = Selectivity for human 5HT5A receptor over 5HT2A receptor
[11] = molecular target: Histamine H1 receptor (Homo sapiens, UniProt P35367); assay: Binding affinity to histamine H1 receptor
Chain of Histamine H1 receptor (P35367 whole entry): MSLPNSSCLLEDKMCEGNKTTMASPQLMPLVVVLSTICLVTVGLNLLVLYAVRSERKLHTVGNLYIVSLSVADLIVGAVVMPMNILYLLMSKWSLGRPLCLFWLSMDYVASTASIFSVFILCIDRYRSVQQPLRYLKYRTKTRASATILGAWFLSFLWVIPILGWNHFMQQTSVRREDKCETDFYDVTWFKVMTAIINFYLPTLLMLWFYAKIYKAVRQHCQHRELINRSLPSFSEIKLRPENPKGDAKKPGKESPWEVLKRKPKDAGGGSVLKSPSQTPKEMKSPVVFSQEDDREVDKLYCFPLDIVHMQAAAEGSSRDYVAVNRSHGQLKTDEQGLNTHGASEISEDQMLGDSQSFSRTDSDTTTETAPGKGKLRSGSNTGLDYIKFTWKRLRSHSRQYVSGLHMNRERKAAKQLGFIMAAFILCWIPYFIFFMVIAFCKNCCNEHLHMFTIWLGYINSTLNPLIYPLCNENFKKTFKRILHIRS

Chain of 5-hydroxytryptamine receptor 5A (P47898 whole entry): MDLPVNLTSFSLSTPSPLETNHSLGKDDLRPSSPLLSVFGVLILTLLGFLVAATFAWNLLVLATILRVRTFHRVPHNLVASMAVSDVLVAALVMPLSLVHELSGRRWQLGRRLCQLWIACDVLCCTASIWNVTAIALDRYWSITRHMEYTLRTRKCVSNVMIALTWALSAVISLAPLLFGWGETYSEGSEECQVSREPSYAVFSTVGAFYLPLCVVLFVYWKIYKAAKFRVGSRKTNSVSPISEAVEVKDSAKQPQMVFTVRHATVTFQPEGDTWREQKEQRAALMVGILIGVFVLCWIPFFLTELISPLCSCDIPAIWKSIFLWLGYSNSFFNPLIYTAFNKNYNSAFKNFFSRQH

Row | Ki [1] [nM] | logD [2] | Ki [3] [nM] | Ki [4] [nM] | Selectivity ratio [5] | pKa [6] | Ki [7] [nM] | Ki [8] [nM] | Selectivity ratio [9] | Selectivity ratio [10] | Ki [11] [nM] | SMILES
1 | 124 | 1.3 | – | – | – | – | – | – | – | – | – | CC1NC(NCCC2CCCCC2)=Nc2ccccc21 (centres undefined)
2 | 96 | -0.8 | – | – | – | – | – | – | – | – | – | CC1NC(NCC2COCCO2)=Nc2ccccc21 (centres undefined)
3 | 22.2 | 0.1 | 240 | 4.2 | > 30 | 10.2 | 82 | 2150 | > 30 | > 30 | – | CC(C)Oc1cccc2c1N=C(NCC(F)F)NC2C (centres undefined)
4 | 504 | 2.7 | 612 | 1700 | – | 8.5 | > 10000 | 238 | – | – | – | C[C@H]1NC(NCC(F)F)=Nc2ccc(Cl)c(Cl)c21
5 | 176 | -0.3 | – | – | – | – | – | – | – | – | – | CCOCCCNC1=Nc2ccccc2C(C)N1 (centres undefined)
6 | 488 | 0.5 | – | – | – | 9.2 | – | – | – | – | – | CC1NC(NCC(F)(F)F)=Nc2ccccc21 (centres undefined)
7 | 87 | -0.2 | – | – | – | 9.7 | – | – | – | – | – | CC1NC(NCC(F)F)=Nc2ccccc21 (centres undefined)
8 | 33.4 | 3 | 87 | 366 | > 30 | 7.8 | > 10000 | 675 | > 30 | > 30 | – | CC1NC(NCC(F)F)=Nc2c(Cl)ccc(Cl)c21 (centres undefined)
9 | 37 | 1 | – | – | – | – | – | – | – | – | – | CC1NC(NCC2COc3ccccc3O2)=Nc2ccccc21 (centres undefined)
10 | 1470 | – | – | – | – | – | – | – | – | – | – | C[C@H]1NC(NCC(F)F)=Nc2cccc(Cl)c21
11 | 397 | – | – | – | – | – | – | – | – | – | – | CC1NC(NCCF)=Nc2ccccc21 (centres undefined)
12 | 1.8 | 2.7 | 75 | 7.7 | > 30 | 8.5 | 233 | 121 | > 30 | > 30 | 2.6 | C[C@@H]1NC(NCC(F)F)=Nc2ccc(Cl)c(Cl)c21
13 | 122 | -0.6 | – | – | – | – | – | – | – | – | – | CC1NC(NC2CCC2)=Nc2ccccc21 (centres undefined)
14 | 22.2 | 1.5 | 348 | 17.6 | > 30 | 8.9 | 1810 | 233 | > 30 | > 30 | – | COc1c(Cl)ccc2c1C(C)NC(NCC(F)F)=N2 (centres undefined)
15 | 103 | -0.6 | – | – | – | 10.6 | – | – | – | – | – | CNC1=Nc2ccccc2C(C)N1 (centres undefined)
